We go through four compounds from ChEMBL document CHEMBL3774321, “Systematic diversification of benzylidene heterocycles yields novel inhibitor scaffolds selective for Dyrk1A, Clk1 and CK2” (Eur J Med Chem, 2016).

A short description of data set [1]: Growth inhibition of human U87MG cells after 4 days by MTT assay. The class given is functional, cell-based, U-87MG ATCC. The settings on record: U-87 MG, 96 h.
Data set [2] in a line: Half life in rat plasma at 1 uM by LC-MS/MS analysis. The class given is ADME, cell-free. A digest of the protocol: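 Pooled heparinized rat plasma incubated with 1 μM compound at 37 °C, sampled at 0, 5, 15, 30, 60 and 120 min. Reaction stopped with 5 volumes cold acetonitrile containing internal standard. Remaining compound quantified by LC-MS/MS. Half-life given as mean of two experiments.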

For data set [3], the target named is T1, Dual specificity tyrosine-phosphorylation-regulated kinase 1A (Homo sapiens, UniProt Q13627). In words: Inhibition of recombinant human N-terminal His6-tagged DYRK1A catalytic domain expressed in Escherichia coli BL21(DE3) cells using KKISGRLSPIMTEQ-NH2 as substrate incubated for 15 mins in presence of [gamma-32P]ATP.
Data set [4] concerns the target Dual specificity tyrosine-phosphorylation-regulated kinase 1B (Homo sapiens, UniProt Q9Y463). The data set can be described thus: Inhibition of full length recombinant human GST-tagged DYRK1B expressed in insect cells using KKISGRLSPIMTEQ-NH2 as substrate incubated for 15 mins in presence of [gamma-32P]ATP.
Data set [5] addresses T2, Dual specificity tyrosine-phosphorylation-regulated kinase 2 (Homo sapiens, UniProt Q92630).
T2 sequence (Q92630 whole entry): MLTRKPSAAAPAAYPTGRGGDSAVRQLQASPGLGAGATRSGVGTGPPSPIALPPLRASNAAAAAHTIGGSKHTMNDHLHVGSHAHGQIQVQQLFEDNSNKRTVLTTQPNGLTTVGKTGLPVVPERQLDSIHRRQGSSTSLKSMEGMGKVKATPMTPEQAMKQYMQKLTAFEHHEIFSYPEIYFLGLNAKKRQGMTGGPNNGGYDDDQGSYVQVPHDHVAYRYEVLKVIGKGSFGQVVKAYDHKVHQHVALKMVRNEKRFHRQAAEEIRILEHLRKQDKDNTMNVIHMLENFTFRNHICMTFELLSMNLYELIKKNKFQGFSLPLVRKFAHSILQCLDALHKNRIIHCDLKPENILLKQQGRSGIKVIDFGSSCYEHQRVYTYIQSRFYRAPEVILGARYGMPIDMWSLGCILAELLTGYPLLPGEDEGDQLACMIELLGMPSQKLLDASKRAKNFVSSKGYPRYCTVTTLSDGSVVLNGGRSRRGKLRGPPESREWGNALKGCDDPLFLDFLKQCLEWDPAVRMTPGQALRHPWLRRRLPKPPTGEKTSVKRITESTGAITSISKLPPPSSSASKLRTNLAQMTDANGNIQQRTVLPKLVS
In words: Inhibition of recombinant human N-terminal GST-tagged DYRK2 expressed in Escherichia coli BL21(DE3) cells using KKISGRLSPIMTEQ-NH2 as substrate incubated for 15 mins in presence of [gamma-32P]ATP. Particulars: read-out: IC50; call rule not given here. The essentials: (§1)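 Purified recombinant kinase with 100 µM ATP. IC50 values are averages of at least two independent determinations.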

The target in a further data set is Casein kinase II (Homo sapiens, UniProt P19784+P67870+P68400). The data set can be described thus: Inhibition of CK2 (unknown origin) using RRRDDDSDDD-NH2 as susbtrate incubated for 15 mins in presence of [gamma-32P]ATP. Format: protein-complex assay.
Data set [6] has as its target Dual specificity protein kinase CLK1 (Homo sapiens, UniProt P49759). In words: Inhibition of recombinant human GST-tagged CLK1 catalytic domain (129 to 484 residues) expressed in Escherichia coli using GRSRSRSRSRSRSRSR as substrate incubated for 15 mins in presence of [gamma-32P]ATP. The essentials: as §1
Data set [7] deals with Epidermal growth factor receptor (Homo sapiens, UniProt P00533). In words: Inhibition of EGFR (unknown origin) incubated for 15 mins in presence of [gamma-32P]ATP. The settings on record: read-out: IC50. A digest of the protocol: (§2)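 Purified recombinant kinase assayed with 100 μM ATP. Values averaged from at least two independent determinations.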
Sequence of Epidermal growth factor receptor (P00533 whole entry): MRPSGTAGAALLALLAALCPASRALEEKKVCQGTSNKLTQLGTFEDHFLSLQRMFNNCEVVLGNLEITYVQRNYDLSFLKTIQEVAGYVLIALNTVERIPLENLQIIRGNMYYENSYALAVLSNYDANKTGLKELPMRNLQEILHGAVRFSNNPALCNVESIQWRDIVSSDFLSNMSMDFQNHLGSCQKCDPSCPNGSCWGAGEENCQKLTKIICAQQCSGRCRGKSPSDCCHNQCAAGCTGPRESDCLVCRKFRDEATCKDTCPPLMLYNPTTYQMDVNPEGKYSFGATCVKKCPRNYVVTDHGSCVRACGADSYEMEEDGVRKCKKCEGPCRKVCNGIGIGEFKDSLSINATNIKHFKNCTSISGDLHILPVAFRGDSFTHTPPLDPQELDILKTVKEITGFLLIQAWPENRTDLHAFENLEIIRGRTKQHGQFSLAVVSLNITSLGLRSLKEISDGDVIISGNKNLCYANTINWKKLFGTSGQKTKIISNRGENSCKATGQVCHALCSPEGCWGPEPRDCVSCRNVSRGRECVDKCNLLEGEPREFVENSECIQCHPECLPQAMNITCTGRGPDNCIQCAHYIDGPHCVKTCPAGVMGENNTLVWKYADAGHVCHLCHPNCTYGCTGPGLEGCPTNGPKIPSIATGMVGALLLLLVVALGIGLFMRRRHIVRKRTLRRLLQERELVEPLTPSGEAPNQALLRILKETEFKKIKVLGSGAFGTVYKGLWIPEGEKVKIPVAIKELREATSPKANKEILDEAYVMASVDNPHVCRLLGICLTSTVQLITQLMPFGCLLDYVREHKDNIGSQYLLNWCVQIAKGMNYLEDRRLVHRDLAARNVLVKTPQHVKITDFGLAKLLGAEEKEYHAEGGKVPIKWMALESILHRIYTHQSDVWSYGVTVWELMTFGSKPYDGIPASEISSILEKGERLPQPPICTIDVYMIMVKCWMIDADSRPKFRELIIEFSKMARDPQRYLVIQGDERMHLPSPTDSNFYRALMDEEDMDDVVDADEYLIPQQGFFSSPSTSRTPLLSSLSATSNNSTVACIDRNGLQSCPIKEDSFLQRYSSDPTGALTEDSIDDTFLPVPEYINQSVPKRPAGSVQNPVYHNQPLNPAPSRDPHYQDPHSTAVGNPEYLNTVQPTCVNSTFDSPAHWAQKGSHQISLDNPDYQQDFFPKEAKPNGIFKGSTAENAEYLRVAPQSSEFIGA
Data set [8] concerns the target Protein kinase C beta type (Homo sapiens, UniProt P05771). The data set can be described thus: Inhibition of PKCbeta (unknown origin) incubated for 15 mins in presence of [gamma-32P]ATP. A digest of the protocol:
as §2

In data set [9] the target is Serine/threonine-protein kinase haspin (Homo sapiens, UniProt Q8TF76). The data set can be described thus: Inhibition of Haspin (unknown origin). A digest of the protocol: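 Calculated from means of duplicates differing by less than 7%.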
In data set [10] the target is Phosphatidylinositol 4-phosphate 3-kinase C2 domain-containing subunit beta (Homo sapiens) (UniProt O00750). The data set can be described thus: Inhibition of PI3K-C2beta (unknown origin) at 1 uM relative to control. A digest of the protocol: (§3)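 Single-point screen at 1 μM compound. Percent inhibition is the mean of two separate measurements, each run in duplicate.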

The target of data set [11] is T3, Phosphatidylinositol 4,5-bisphosphate 3-kinase catalytic subunit alpha isoform (Homo sapiens, UniProt P42336). The data set can be described thus: Inhibition of PI3K p110alpha (unknown origin) at 1 uM relative to control. A digest of the protocol:
as §3

Data set [12] deals with T3, Phosphatidylinositol 4,5-bisphosphate 3-kinase catalytic subunit alpha isoform. In words: Inhibition of PI3K p110alpha (unknown origin).
Data set [13] deals with T4, Phosphatidylinositol 4,5-bisphosphate 3-kinase catalytic subunit gamma isoform (Homo sapiens, UniProt P48736). The data set can be described thus: Inhibition of PI3K p110gamma (unknown origin) at 1 uM relative to control. A digest of the protocol: as §3
T4 sequence (P48736 whole entry, looked up, canonical isoform): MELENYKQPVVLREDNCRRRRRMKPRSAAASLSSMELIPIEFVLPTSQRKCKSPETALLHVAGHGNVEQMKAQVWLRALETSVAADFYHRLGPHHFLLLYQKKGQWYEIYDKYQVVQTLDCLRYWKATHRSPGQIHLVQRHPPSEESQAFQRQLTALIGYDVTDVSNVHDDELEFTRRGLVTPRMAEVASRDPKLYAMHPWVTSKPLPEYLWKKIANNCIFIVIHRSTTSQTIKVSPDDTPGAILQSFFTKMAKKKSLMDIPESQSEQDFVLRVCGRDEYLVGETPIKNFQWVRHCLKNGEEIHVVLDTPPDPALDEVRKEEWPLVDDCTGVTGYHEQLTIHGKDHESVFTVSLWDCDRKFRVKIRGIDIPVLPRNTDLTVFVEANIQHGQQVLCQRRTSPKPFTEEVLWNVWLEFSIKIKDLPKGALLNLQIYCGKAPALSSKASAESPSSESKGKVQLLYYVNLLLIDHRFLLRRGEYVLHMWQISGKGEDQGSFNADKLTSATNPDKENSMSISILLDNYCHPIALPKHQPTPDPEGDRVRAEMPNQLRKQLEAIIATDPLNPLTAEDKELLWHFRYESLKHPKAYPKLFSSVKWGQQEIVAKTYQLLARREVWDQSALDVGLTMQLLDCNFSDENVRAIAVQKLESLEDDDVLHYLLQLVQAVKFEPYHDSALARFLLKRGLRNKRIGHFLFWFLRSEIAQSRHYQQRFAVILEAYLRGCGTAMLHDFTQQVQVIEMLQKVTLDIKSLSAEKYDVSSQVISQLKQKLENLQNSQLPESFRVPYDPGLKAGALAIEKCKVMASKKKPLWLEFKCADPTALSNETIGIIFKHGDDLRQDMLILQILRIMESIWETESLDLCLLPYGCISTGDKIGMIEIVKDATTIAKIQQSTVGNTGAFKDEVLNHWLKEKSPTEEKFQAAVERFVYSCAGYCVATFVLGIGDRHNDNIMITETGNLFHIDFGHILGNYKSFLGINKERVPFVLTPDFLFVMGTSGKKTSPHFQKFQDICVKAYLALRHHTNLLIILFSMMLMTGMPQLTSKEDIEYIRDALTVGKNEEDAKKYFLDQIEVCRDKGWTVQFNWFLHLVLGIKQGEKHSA
Data set [14] addresses T1, Dual specificity tyrosine-phosphorylation-regulated kinase 1A. In words: Inhibition of tetracycline-inducible EGFP-DYRK1A (unknown origin) expressed in HEK293 cells coexpressing full length human EGFP-tau protein assessed as reduction in tau-Thr212 phosphorylation incubated overnight by immunoblotting assay.
Data set [15] addresses Phosphatidylinositol 4-phosphate 3-kinase C2 domain-containing subunit beta (Homo sapiens) (UniProt O00750). In words: Inhibition of PI3K-C2beta (unknown origin) at 5 uM relative to control.
The target of data set [16] is T4, Phosphatidylinositol 4,5-bisphosphate 3-kinase catalytic subunit gamma isoform. In words: Inhibition of PI3K p110gamma (unknown origin) at 5 uM relative to control.

Bounds are passed on as bounds.

T3 sequence (P42336 whole entry, canonical isoform): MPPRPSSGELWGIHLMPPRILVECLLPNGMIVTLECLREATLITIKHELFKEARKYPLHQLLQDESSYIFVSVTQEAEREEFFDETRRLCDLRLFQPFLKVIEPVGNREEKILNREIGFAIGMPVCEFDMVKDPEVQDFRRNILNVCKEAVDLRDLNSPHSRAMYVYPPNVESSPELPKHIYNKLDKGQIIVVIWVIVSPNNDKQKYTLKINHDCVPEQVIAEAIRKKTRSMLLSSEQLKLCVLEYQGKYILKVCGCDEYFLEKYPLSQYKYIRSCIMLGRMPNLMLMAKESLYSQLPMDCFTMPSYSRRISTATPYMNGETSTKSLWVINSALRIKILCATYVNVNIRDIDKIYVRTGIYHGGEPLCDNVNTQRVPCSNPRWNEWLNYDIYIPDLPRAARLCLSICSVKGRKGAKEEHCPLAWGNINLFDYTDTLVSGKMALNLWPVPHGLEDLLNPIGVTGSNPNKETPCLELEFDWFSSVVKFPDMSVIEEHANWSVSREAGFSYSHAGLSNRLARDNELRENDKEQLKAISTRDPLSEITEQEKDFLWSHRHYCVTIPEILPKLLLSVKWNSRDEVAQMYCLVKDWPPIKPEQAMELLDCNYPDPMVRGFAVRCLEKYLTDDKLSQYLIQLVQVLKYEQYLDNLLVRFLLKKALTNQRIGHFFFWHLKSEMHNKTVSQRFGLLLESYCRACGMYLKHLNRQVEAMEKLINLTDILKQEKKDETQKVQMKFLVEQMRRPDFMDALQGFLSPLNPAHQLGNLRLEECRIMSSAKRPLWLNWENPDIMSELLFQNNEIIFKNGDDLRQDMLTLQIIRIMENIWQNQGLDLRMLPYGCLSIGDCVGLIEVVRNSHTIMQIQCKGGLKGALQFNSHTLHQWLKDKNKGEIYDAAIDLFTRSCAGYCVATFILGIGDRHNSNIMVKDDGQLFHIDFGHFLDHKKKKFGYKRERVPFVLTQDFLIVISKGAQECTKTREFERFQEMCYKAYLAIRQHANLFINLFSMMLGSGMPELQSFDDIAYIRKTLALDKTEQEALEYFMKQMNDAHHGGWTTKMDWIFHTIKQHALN
Sequence of Dual specificity tyrosine-phosphorylation-regulated kinase 1B (Q9Y463 whole entry): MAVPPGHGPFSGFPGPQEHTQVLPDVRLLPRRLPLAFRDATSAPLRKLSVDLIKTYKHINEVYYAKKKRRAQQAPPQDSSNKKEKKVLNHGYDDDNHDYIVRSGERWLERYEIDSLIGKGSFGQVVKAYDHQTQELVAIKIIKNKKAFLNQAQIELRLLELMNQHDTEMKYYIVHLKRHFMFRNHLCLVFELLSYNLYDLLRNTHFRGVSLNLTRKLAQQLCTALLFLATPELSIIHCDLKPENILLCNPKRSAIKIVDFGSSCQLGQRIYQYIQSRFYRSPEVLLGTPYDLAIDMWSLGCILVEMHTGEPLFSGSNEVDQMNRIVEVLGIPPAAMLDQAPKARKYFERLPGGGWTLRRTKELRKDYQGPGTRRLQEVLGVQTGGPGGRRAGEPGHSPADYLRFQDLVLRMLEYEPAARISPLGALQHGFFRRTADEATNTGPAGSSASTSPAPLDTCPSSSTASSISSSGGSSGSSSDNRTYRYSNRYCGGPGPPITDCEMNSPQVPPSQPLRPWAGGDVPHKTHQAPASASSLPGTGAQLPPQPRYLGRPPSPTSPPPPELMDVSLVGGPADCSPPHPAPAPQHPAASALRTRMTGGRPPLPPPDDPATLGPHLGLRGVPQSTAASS
Sequence of Dual specificity protein kinase CLK1 (P49759 whole entry, the tested form may be a part): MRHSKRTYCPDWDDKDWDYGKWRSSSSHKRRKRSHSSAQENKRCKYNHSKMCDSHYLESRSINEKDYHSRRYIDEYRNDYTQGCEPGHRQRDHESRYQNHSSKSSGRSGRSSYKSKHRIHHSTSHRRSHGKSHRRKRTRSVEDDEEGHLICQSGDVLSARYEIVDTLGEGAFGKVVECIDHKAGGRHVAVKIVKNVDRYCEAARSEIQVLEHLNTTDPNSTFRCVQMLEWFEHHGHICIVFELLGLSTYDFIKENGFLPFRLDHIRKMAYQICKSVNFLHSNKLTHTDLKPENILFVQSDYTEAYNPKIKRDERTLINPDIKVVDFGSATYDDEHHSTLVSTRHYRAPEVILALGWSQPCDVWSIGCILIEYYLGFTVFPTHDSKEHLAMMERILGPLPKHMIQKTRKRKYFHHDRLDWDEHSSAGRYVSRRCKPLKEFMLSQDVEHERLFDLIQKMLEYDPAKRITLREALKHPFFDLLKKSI

For the compound `O=C1NC(=S)S/C1=C\c1ccc2ncsc2c1`, the IC50 (as a rule, the concentration that inhibits the measured activity by half) in data set [1] is 560 nM; in data set [3], 40 nM; in data set [4] it was 70 nM; in data set [5], 200 nM; at Casein kinase II, 60 nM; in [6], 100 nM. The IC50 in data set [7] was greater than 10000 nM; in [8] (read-out: IC50), 9200 nM; in [9] it was 255 nM; in [12], 2.2 nM; in [14], 2100 nM. For the same compound, the half-life (as a rule, how long it takes for the measured level to halve) at 1 µM in data set [2] is 1.68 h. Besides, the inhibition (usually the change of the read-out against control, counted positive when it falls) in data set [10] is 56%; in data set [11] it was 98%; in data set [13] it was 97%.

Take `O=C1OCC/C1=C\c1ccc2ncsc2c1`: in [2], the half-life at 1 µM worked out at 3.1 h. In addition, the IC50 in data set [3] is 130 nM; in data set [4], 1050 nM; in [5], 60 nM; at Casein kinase II, greater than 10000 nM; in data set [6], greater than 10000 nM; in [7], greater than 10000 nM. Also, the IC50 result in data set [8] was “Not Active”; in data set [14] it was 200 nM. Further, the values for the inhibition in [15] and in data set [16] were 13% and 79%, respectively.

For the compound `O=C1NC(=S)S/C1=C\c1ccc2ncccc2c1`, the half-inhibitory concentration (IC50) in [1] was 200 nM; in data set [3], 20 nM; in data set [4], 60 nM; in data set [5] it was 60 nM; at Casein kinase II, 40 nM; in [6], 200 nM. In addition, the IC50 was greater than 10000 nM in data set [7]; greater than 10000 nM in data set [8] (read-out: IC50); 259 nM in [9]; 2.6 nM in [12]; 1400 nM in data set [14]. Moreover, the inhibition stood at 62% in data set [10], 100% in data set [11] and 97% in data set [13].

In [2], `CC1C/C(=C\c2ccc3c(c2)CCO3)C(=O)O1` (configuration not stated) had a half-life at 1 µM greater than 2 h. Besides, the IC50 in data set [3] is 170 nM; in data set [4] it was 2640 nM; in data set [5] it was 430 nM; on Casein kinase II, greater than 10000 nM; in data set [6] it was greater than 10000 nM; in data set [7], greater than 10000 nM. For the same compound, the values for the IC50 result in data set [8], in data set [12] and in data set [14] were “Not Active”, 650 nM and 2100 nM, respectively. In addition, the inhibition stood at 8% in data set [15] and 75% in [16].
